Measured values from ChEMBL document CHEMBL3045646, “Synthesis and antityrosinase activities of alkyl 3,4-dihydroxybenzoates” (J Agric Food Chem, 2011).
The source made the active and inactive calls. No cut-off for these calls is given here.

Tests used:
Tyrosinase [1] = biological target: T1, Tyrosinase (Agaricus bisporus, UniProt O42713); test: Inhibition of Agaricus bisporus (mushroom) tyrosinase-catalyzed oxidation of L-DOPA substrate by spectrophotometric analysis
T1 sequence (O42713 whole entry): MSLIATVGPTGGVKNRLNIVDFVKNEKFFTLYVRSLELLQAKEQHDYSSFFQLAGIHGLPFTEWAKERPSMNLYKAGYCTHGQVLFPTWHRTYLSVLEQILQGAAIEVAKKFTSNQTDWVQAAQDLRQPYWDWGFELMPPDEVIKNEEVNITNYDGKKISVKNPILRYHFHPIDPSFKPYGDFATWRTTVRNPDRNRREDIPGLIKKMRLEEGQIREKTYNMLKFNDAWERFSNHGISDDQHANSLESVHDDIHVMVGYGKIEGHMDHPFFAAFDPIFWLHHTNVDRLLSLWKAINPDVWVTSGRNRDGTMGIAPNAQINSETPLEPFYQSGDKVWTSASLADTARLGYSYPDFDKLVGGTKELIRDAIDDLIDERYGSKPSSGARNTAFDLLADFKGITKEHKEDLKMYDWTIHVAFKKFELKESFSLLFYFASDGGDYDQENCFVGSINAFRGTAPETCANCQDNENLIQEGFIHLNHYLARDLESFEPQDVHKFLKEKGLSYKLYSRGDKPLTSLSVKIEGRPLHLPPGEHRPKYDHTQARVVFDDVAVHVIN
Method in brief: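 Diphenolase activity of mushroom tyrosinase (6.67 μg/mL final) with 0.5 mM L-DOPA in 50 mM sodium phosphate pH 6.8, 30 °C. Inhibitors added from DMSO, 3.3% DMSO final; DMSO-only controls. Rate from slope of linear A475 progress curve. IC50 = concentration giving 50% activity loss.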

[2] = biological target: T2, Tyrosinase (Agaricus bisporus) (UniProt O42713); test: Irreversible inhibition of Agaricus bisporus (mushroom) tyrosinase assessed as remaining enzyme activity using L-DOPA as substrate by spectrophotometric analysis
T2 sequence (whole entry): T1 sequence (O42713 whole entry)
Method in brief: (§1)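 Reversibility tested with L-DOPA as substrate in pH 6.8 phosphate buffer at 30 °C, with A475 read-out. Remaining activity was plotted against enzyme concentration at several inhibitor levels, with inhibitor series of 0–200, 0–100 or 0–80 μM. Lines through the origin were taken as reversible, and parallel lines not through the origin as irreversible.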

[3] = biological target: T2, Tyrosinase (Agaricus bisporus); test: Reversible inhibition of Agaricus bisporus (mushroom) tyrosinase assessed as remaining enzyme activity using L-DOPA as substrate by spectrophotometric analysis; method in brief: as §1
Plutella xylostella [4] = test: Insecticidal activity against second-instar larval stage of Plutella xylostella (diamondback moth) assessed as inhibition of insect development and molting at 40 mg/ml after 3 days (reference value: 0.95 cm); assay type: functional
Method in brief: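 Compound dissolved in acetone, diluted (2.5–40 mg/mL) and spread over feed surface. Larvae kept at 27 ± 2 °C, 70% humidity, 14:10 h light:dark photoperiod. Larval body length recorded after 3 days.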

[5] = biological target: T2, Tyrosinase (Agaricus bisporus); test: Uncompetitive inhibition of Agaricus bisporus (mushroom) tyrosinase assessed as […] in Km and Vm without change in Km/Vm using L-DOPA as substrate at 50 uM by Line-weaver burk plot analysis
Method in brief: (§2)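 L-DOPA oxidation by mushroom tyrosinase at 30 °C, pH 6.8, with inhibitor at 0, 50, 100, 150 and 200 μM, read at 475 nm. Inhibition type came from Lineweaver–Burk plots (1/v vs 1/[S]). K_IS came from a secondary plot of 1/V_m (or apparent K_m/V_m) against inhibitor concentration.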

Plutella xylostella [6] = test: Downregulation of tyrosinase inactive precursor, PxPPO gene expression in newly molted second-instar larval stage of Plutella xylostella (diamondback moth) at 2.5 to 40 mg/ml after 72 hr by real-time quantitative PCR analysis; assay type: functional, organism-based
Method in brief: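 Compound in acetone, diluted to 2.5, 5, 20 and 40 mg/mL and spread on feed surface in wells. Larvae reared at 27 ± 2 °C, 70% humidity, 14:10 h light:dark. Whole-body PxPPO2 transcripts measured 72 h after treatment by real-time qPCR (95 °C 10 s; 45 cycles of 95 °C 5 s / 60 °C 20 s), with melting-curve check, normalized to GAPDH.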

Tyrosinase [7] = biological target: T1, Tyrosinase; test: Inhibition of Agaricus bisporus (mushroom) tyrosinase using L-DOPA as substrate by secondary plot analysis; method in brief: as §2
[8] = biological target: T2, Tyrosinase (Agaricus bisporus); test: Uncompetitive inhibition of Agaricus bisporus (mushroom) tyrosinase assessed as […] in Km and Vm without change in Km/Vm using L-DOPA as substrate by Line-weaver burk plot analysis; method in brief: as §2
[9] = biological target: T2, Tyrosinase (Agaricus bisporus); test: Reversible inhibition of Agaricus bisporus (mushroom) tyrosinase assessed as remaining enzyme activity at <50 uM using L-DOPA as substrate by spectrophotometric analysis; method in brief: as §1
[10] = biological target: T2, Tyrosinase (Agaricus bisporus); test: Irreversible inhibition of Agaricus bisporus (mushroom) tyrosinase assessed as remaining enzyme activity at >75 uM using L-DOPA as substrate by spectrophotometric analysis; method in brief: as §1

**Q.** How did the IC50 (Tyrosinase [1]) turn out when `CCCCCCCCCOC(=O)c1ccc(O)c(O)c1` [NONYL 3,4-DIHYDROXYBENZOATE] was run?
**A.** 81 µM

**Q.** And the inhibition [2]?
**A.** Active

**Q.** How did the IC50 (Tyrosinase [1]) turn out when `CCCCCCOC(=O)c1ccc(O)c(O)c1` [HEXYL 3,4-DIHYDROXYBENZOATE] was run?
**A.** 910 µM

**Q.** And the inhibition [3]?
**A.** Active

**Q.** What about the Activity (Plutella xylostella [4]) of the same compound?
**A.** 0.3 cm

**Q.** What about the inhibition [5] of the same compound?
**A.** Active

**Q.** What about the inhibition (Plutella xylostella [6]) of the same compound?
**A.** Active

**Q.** What about the Ki (Tyrosinase [7]) of the same compound?
**A.** 389 µM

**Q.** Which IC50 (Tyrosinase [1]) does the source give for `CCCCCCCOC(=O)c1ccc(O)c(O)c1` [HEPTYL 3,4-DIHYDROXYBENZOATE] here?
**A.** 316 µM

**Q.** What about the inhibition [3] of the same compound?
**A.** Active

**Q.** What about the inhibition [8] of the same compound?
**A.** Active

**Q.** What about the Ki (Tyrosinase [7]) of the same compound?
**A.** 135 µM

**Q.** How did the IC50 (Tyrosinase [1]) turn out when `CCCCCCCCOC(=O)c1ccc(O)c(O)c1` [OCTYL 3,4-DIHYDROXYBENZOATE] was run?
**A.** 129 µM

**Q.** And the inhibition [9]?
**A.** Active

**Q.** What about the inhibition [5] of the same compound?
**A.** Active

**Q.** And the inhibition [10]?
**A.** Active
